Laboratory results published in ChEMBL document CHEMBL1124947, “Cationic antiprotozoal drugs. Trypanocidal activity of 2-(4'-formylphenyl)imidazo[1,2-a]pyridinium guanylhydrazones and related derivatives of quaternary heteroaromatic compounds” (J Med Chem, 1990).

Tests used:
Format in all cases: functional
Mus musculus [1] = assay: Trypanocidal Activity at I.C.E. value 0.85 when administered subcutaneously.
Summary of the method: (§1)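 Mice, in groups of five per dose, were given a standard inoculum of blood-stage T. rhodesiense that is lethal to all untreated controls, then dosed subcutaneously. Usually 11 dose levels were used (2^n × 0.42 mg/kg).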

Mus musculus [2] = assay: Trypanocidal Activity at I.C.E. value 0.59 when administered perorally.
Mus musculus [3] = assay: Trypanocidal Activity at I.C.E. value 0.89 when administered subcutaneously.; summary of the method: as §1
[4] = test system: Trypanosoma brucei rhodesiense; assay: In Vitro measurement of inhibition of thymidine uptake in cell culture of Trypanosoma rhodesiense; conditions: read-out: ID50 (the source's name)
Summary of the method: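 Parasites harvested from infected rats and incubated 3 h across a drug concentration series, usually 0.1–100 µg/mL. Incorporation of radiolabeled thymidine measured. ID50 is the concentration (µg/mL) producing 50% inhibition.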

[5] = test system: Trypanosoma brucei rhodesiense; assay: In Vitro measurement of inhibition of leucine uptake in cell culture of Trypanosoma rhodesiense; conditions: read-out: ID50 (the source's name)
Summary of the method: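 Trypanosomes harvested from infected rats, cultured 3 h with several concentrations of drug, usually 0.1–100 µg/mL. Radiolabeled L-leucine uptake measured. ID50 is the concentration in µg/mL giving 50% inhibition of incorporation.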

Mus musculus [6] = assay: Trypanocidal Activity at I.C.E. value 0.64 when administered subcutaneously.; summary of the method: as §1
Mus musculus [7] = assay: Trypanocidal Activity at I.C.E. value 0.19 when administered perorally.
Mus musculus [8] = assay: Trypanocidal Activity at I.C.E. value 0.53 when administered subcutaneously.
Summary of the method: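 Blood-stage T. rhodesiense infection came from a standard inoculum lethal to all untreated mice. Drug was given by subcutaneous injection to groups of five mice. Survival beyond 30 days counted as cure. […] Sub-curative doses scored 0, and data were normalized at each dose.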

Mus musculus [9] = assay: Trypanocidal Activity at I.C.E. value 0.77 when administered subcutaneously.; summary of the method: as §1

In the case of `C[n+]1c(-c2ccc(/C=N/NC(=N)NO)cc2)cn2ccccc21.Cc1ccc(S(=O)(=O)O)cc1.Cc1ccc(S(=O)(=O)[O-])cc1`, the CD50 (Mus musculus [1]) was 0.8 mg/kg and the CD50 (Mus musculus [2]) was 6.6 mg/kg.
Compound `C[n+]1c(/C=C/c2ccc(/C=N/NC(=N)N)cc2)cn2ccccc21.Cc1ccc(S(=O)(=O)O)cc1.Cc1ccc(S(=O)(=O)[O-])cc1` has a CD50 (Mus musculus [3]) of 0.1 mg/kg, an IC50 [4] of 2.7 µg/mL and an IC50 [5] of 9.3 µg/mL.
For `Br.C[n+]1c(COc2ccc(/C=N/NC3=NCCCN3)cc2)cn2cc(C(F)(F)F)ccc21.[Br-]`, the CD50 (Mus musculus [6]) was 1.6 mg/kg, the IC50 [4] was 0.4 µg/mL and the IC50 [5] was 0.5 µg/mL. It also gave a CD50 (Mus musculus [7]) of 106 mg/kg.
`Br.Cc1ccn2cc(-c3ccc(/C=N/NC(=N)N4CCOCC4)cc3)[n+](C)c2c1.[Br-]` showed a CD50 (Mus musculus [8]) of 0.4 mg/kg.
In the case of `Br.Cc1ccc2n(c1)cc(/C=C/c1ccc(/C=N/NC(=N)N3CCCC3)cc1)[n+]2C.[Br-]`, the CD50 (Mus musculus [9]) was 0.4 mg/kg.
